Laboratory results from ChEMBL document CHEMBL3097988, “Synthesis and characterization of new N-(4-(4-chloro-1H-imidazol-1-yl)-3-methoxyphenyl)amide/sulfonamide derivatives as possible antimicrobial and antitubercular agents” (2014).
Values after ≈ are worked out from the molar mass of the structure shown.

Tests used:
Type in all cases: functional
[1] = tested on: Mycobacterium tuberculosis; assay: Antimicrobial activity against Mycobacterium tuberculosis H37Rv ATCC 27294 at 1 to 100 ug/ml after 7 days by resazurin assay
How it was run: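 Preliminary screen at three concentrations (1, 10 and 100) by resazurin microtitre assay. Cultures were grown in Middlebrook 7H9 with 10% OADC, and compounds came from 2 mg/mL DMF stocks with DMF controls. Plates were incubated 7 days at 37 °C, and resazurin colour was read after 1 h. Inhibition was scored as no blue-to-pink change.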

[2] = tested on: Mycolicibacterium smegmatis; assay: Antimicrobial activity against Mycobacterium smegmatis (MC2) ATCC 19420 after 7 days by resazurin assay; settings: (MC2) ATCC 19420, 168 h
[3] = tested on: Mycobacterium tuberculosis; assay: Antimicrobial activity against Mycobacterium tuberculosis H37Rv ATCC 27294 after 7 days by resazurin assay; settings: H37Rv ATCC 27294, 168 h
How it was run: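 Resazurin microtitre assay. Cultures were grown in Middlebrook 7H9 with 10% OADC and added to fresh medium in 96-well plates. Test compounds came from 2 mg/mL DMF stocks, with DMF-only controls. Plates were incubated 7 days at 37 °C, then resazurin was added and read after 1 h at 37 °C. MIC was the lowest concentration preventing the blue-to-pink change.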

[4] = tested on: Rhizopus; assay: Antimicrobial activity against Rhizopus sp. after 3 to 4 days by serial plate dilution method
How it was run: (§1)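 Fungal MIC by serial plate dilution. Sabouraud agar (peptone, D-glucose, agar; pH 5.7) plates seeded with saline spore suspension, dried 1 h at 37 °C. Wells punched and filled with compound in DMSO; DMSO-only control. Triplicate plates held 3–4 days at 37 °C; inhibition zone diameter measured. Amphotericin B positive control. Tested range […] per mL.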

[5] = tested on: Aspergillus flavus; assay: Antimicrobial activity against Aspergillus flavus after 3 to 4 days by serial plate dilution method; how it was run: as §1
[6] = tested on: Candida albicans; assay: Antimicrobial activity against Candida albicans after 3 to 4 days by serial plate dilution method; how it was run: as §1
[7] = tested on: Klebsiella pneumoniae; assay: Antimicrobial activity against Klebsiella pneumoniae ATCC 13883 after 16 to 18 hrs by serial plate dilution method
How it was run: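 Bacterial MIC by serial dilution in Mueller-Hinton broth adjusted to pH 5.0 with phosphate buffer. Tubes inoculated with standardized bacterial suspension, incubated 16–18 h at 37 °C. MIC read as lowest concentration with no visible growth. Range […] per mL. DMSO as negative control, ciprofloxacin as positive control.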

[8] = tested on: Escherichia coli; assay: Antimicrobial activity against Escherichia coli ATCC 25922 after 16 to 18 hrs by […]
[9] = tested on: Staphylococcus aureus; assay: Antimicrobial activity against Staphylococcus aureus ATCC 25923 after 16 to 18 hrs by […]
[10] = tested on: Mycolicibacterium fortuitum; assay: Antimicrobial activity against Mycobacterium fortuitum ATCC 19542 after 7 days by resazurin assay; settings: ATCC 19542, 168 h

| SMILES | inhibition (INH) [1] [%] | MIC [2] [µg/mL] | MIC [3] [µg/mL] | MIC [4] [µg/mL] | MIC [5] [µg/mL] | MIC [6] [µg/mL] | MIC [7] [µg/mL] | MIC [8] [µg/mL] | MIC [9] [µg/mL] | MIC [10] [µg/mL] |
| --- | --- | --- | --- | --- | --- | --- | --- | --- | --- | --- |
| COc1cc(NC(=O)c2ccc(Cl)cc2Cl)ccc1-n1cnc(Cl)c1 | <90 | 10 (≈ 25.2 µM) | 5 (≈ 12.6 µM) | 128 (≈ 323 µM) | 128 (≈ 323 µM) | > 256 | > 256 | 64 (≈ 161 µM) | 128 (≈ 323 µM) |  |
| COc1cc(NC(=O)Cc2cccc(C(F)(F)F)c2)ccc1-n1cnc(Cl)c1 | <90 | 10 (≈ 24.4 µM) | 2.5 (≈ 6.1 µM) | > 256 | 256 (≈ 625 µM) | 128 (≈ 312 µM) | 64 (≈ 156 µM) | 256 (≈ 625 µM) | 128 (≈ 312 µM) | 10 (≈ 24.4 µM) |
| COc1cc(NC(=O)c2ccco2)ccc1-n1cnc(Cl)c1 | <90 |  | 5 (≈ 15.7 µM) | > 256 | 128 (≈ 403 µM) | > 256 | > 256 | 128 (≈ 403 µM) | > 256 |  |
| COc1cc(NC(=O)c2cc(F)cc(C(F)(F)F)c2)ccc1-n1cnc(Cl)c1 | 90 |  | 10 (≈ 24.2 µM) | 128 (≈ 309 µM) | 256 (≈ 619 µM) | 64 (≈ 155 µM) | 64 (≈ 155 µM) | 128 (≈ 309 µM) | 128 (≈ 309 µM) | 10 (≈ 24.2 µM) |
| COc1ccc(C(=O)Nc2ccc(-n3cnc(Cl)c3)c(OC)c2)cc1 | 0 |  |  | > 256 | 256 (≈ 715 µM) | > 256 | 256 (≈ 715 µM) | > 256 | > 256 |  |
| COc1cc(NC(=O)c2ccc(C(F)(F)F)cc2)ccc1-n1cnc(Cl)c1 | 90 | 2.5 (≈ 6.32 µM) | 1.25 (≈ 3.16 µM) | 64 (≈ 162 µM) | 128 (≈ 323 µM) | 32 (≈ 80.9 µM) | 64 (≈ 162 µM) | 64 (≈ 162 µM) | 128 (≈ 323 µM) | 1.25 (≈ 3.16 µM) |
| COc1cc(NC(=O)c2cccc([N+](=O)[O-])c2Cl)ccc1-n1cnc(Cl)c1 | 90 | 1.25 (≈ 3.07 µM) | 1.25 (≈ 3.07 µM) | > 256 | 256 (≈ 629 µM) | 128 (≈ 314 µM) | 128 (≈ 314 µM) | > 256 | 128 (≈ 314 µM) | 1.25 (≈ 3.07 µM) |
| COc1cc(NC(=O)c2c(F)ccc(C(F)(F)F)c2Cl)ccc1-n1cnc(Cl)c1 | <90 | 2.5 (≈ 5.58 µM) | 2.5 (≈ 5.58 µM) | 128 (≈ 286 µM) | > 256 | 128 (≈ 286 µM) | 256 (≈ 571 µM) | 128 (≈ 286 µM) | > 256 |  |
| COc1cc(F)c(C(=O)Nc2ccc(-n3cnc(Cl)c3)c(OC)c2)c(F)c1 | <90 |  | 5 (≈ 12.7 µM) | > 256 | 256 (≈ 650 µM) | 256 (≈ 650 µM) | 128 (≈ 325 µM) | > 256 | 256 (≈ 650 µM) |  |
| COc1cc(NC(=O)c2cccs2)ccc1-n1cnc(Cl)c1 | 90 | 1.25 (≈ 3.74 µM) | 5 (≈ 15 µM) | 32 (≈ 95.9 µM) | 64 (≈ 192 µM) | 256 (≈ 767 µM) | 64 (≈ 192 µM) | 128 (≈ 383 µM) | 128 (≈ 383 µM) | 2.5 (≈ 7.49 µM) |
| COc1cc(NC(=O)C2(c3ccc(Cl)cc3)CC2)ccc1-n1cnc(Cl)c1 | <90 | 2.5 (≈ 6.21 µM) | 2.5 (≈ 6.21 µM) | > 256 | 256 (≈ 636 µM) | > 256 | 256 (≈ 636 µM) | 128 (≈ 318 µM) | 64 (≈ 159 µM) |  |
| C[C@@H]1[C@H](O)[C@@H](C)/C=C/C=C/C=C/C=C/C=C/C=C/C=C/[C@H](O[C@@H]2O[C@H](C)[C@@H](O)[C@H](N)[C@@H]2O)C[C@@H]2O[C@](O)(C[C@@H](O)C[C@@H](O)[C@H](O)CC[C@@H](O)C[C@@H](O)CC(=O)O[C@H]1C)C[C@H](O)[C@H]2C(=O)O [AMPHOTERICIN B] |  |  |  | 16 (≈ 17.3 µM) | 8 (≈ 8.66 µM) | 8 (≈ 8.66 µM) |  |  |  |  |
| O=C(O)c1cn(C2CC2)c2cc(N3CCNCC3)c(F)cc2c1=O [CIPROFLOXACIN] |  |  |  |  |  |  | 16 (≈ 48.3 µM) |  | 8 (≈ 24.1 µM) |  |
| NNC(=O)c1ccncc1 [ISONIAZID] | 95 | 50 (≈ 365 µM) | 0.7 (≈ 5.1 µM) |  |  |  |  |  |  | 12.5 (≈ 91.1 µM) |
| CO[C@H]1/C=C/O[C@@]2(C)Oc3c(C)c(O)c4c(O)c(c(/C=N/N5CCN(C)CC5)c(O)c4c3C2=O)NC(=O)/C(C)=C\C=C\[C@H](C)[C@H](O)[C@@H](C)[C@@H](O)[C@@H](C)[C@H](OC(C)=O)[C@@H]1C [RIFAMPIN] | 95 | 1.5 (≈ 1.82 µM) | 0.5 (≈ 0.608 µM) |  |  |  |  |  |  | 1.5 (≈ 1.82 µM) |
